In ChEMBL document CHEMBL1153433, “Design and synthesis of 2-amino-4-methylpyridine analogues as inhibitors for inducible nitric oxide synthase and in vivo evaluation of [18F]6-(2-fluoropropyl)-4-methyl-pyridin-2-amine as a potential PET tracer for inducible nitric oxide synthase” (J Med Chem, 2009):

How the values were obtained:
[1] = biological target: Nitric oxide synthase, inducible (Homo sapiens, UniProt P35228); test: Inhibition of human recombinant iNOS using 1 mM […] and 2 uM L-arginine after 30 mins
Chain of Nitric oxide synthase, inducible (P35228 whole entry): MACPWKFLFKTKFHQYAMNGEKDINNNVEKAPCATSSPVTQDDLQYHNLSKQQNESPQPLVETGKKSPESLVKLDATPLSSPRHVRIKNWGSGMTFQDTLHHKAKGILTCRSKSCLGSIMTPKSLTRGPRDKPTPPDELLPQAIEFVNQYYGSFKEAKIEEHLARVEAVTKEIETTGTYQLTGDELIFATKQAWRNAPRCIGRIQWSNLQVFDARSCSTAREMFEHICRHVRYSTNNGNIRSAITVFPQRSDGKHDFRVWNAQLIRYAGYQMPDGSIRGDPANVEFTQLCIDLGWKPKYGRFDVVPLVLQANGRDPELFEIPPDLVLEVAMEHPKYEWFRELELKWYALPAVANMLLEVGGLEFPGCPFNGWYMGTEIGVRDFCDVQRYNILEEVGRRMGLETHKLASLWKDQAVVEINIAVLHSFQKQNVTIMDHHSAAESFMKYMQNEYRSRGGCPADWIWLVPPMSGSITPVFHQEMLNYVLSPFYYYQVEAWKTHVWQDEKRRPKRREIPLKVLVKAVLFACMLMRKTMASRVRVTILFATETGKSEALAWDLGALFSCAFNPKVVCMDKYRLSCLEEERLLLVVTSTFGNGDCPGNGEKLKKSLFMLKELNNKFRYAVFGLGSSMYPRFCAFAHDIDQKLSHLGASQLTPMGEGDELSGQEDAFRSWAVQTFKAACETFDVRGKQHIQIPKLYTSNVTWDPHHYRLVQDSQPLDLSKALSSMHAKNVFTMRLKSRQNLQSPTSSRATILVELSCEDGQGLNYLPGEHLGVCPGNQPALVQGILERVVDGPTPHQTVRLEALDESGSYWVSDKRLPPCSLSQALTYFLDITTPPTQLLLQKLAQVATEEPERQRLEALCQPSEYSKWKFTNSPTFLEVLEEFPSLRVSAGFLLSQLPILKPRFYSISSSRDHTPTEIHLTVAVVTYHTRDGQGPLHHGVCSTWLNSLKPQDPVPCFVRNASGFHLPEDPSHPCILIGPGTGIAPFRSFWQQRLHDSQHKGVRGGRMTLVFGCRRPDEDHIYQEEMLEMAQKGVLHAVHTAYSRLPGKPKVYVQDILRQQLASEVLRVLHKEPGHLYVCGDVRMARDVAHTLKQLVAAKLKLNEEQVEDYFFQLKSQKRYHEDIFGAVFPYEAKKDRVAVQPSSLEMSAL
How it was run: (§1)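 Recombinant human NOS, scintillation proximity kit. Buffer: 50 mM Tris pH 7.4, 1.0 mM NADPH, 3.8 μM each of FMN, FAD and tetrahydrobiopterin, 2.0 mM DTT, 2.0 μM L-arginine. eNOS and nNOS buffer also had 20 μg/mL calmodulin and 1 mM CaCl2. Started with [3H]arginine, 30 min at room temperature, stopped with yttrium-silicate arginine-binding beads, counted after 2 h settling. IC50 mean ± SD, N ≥ 3.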

Nitric oxide synthase 1 = Nitric oxide synthase 1 (Homo sapiens, UniProt P29475); test: Inhibition of human recombinant nNOS using 1 mM […] and 2 uM L-arginine after 30 mins; how it was run: as §1
Chain of Nitric oxide synthase 1 (P29475 whole entry): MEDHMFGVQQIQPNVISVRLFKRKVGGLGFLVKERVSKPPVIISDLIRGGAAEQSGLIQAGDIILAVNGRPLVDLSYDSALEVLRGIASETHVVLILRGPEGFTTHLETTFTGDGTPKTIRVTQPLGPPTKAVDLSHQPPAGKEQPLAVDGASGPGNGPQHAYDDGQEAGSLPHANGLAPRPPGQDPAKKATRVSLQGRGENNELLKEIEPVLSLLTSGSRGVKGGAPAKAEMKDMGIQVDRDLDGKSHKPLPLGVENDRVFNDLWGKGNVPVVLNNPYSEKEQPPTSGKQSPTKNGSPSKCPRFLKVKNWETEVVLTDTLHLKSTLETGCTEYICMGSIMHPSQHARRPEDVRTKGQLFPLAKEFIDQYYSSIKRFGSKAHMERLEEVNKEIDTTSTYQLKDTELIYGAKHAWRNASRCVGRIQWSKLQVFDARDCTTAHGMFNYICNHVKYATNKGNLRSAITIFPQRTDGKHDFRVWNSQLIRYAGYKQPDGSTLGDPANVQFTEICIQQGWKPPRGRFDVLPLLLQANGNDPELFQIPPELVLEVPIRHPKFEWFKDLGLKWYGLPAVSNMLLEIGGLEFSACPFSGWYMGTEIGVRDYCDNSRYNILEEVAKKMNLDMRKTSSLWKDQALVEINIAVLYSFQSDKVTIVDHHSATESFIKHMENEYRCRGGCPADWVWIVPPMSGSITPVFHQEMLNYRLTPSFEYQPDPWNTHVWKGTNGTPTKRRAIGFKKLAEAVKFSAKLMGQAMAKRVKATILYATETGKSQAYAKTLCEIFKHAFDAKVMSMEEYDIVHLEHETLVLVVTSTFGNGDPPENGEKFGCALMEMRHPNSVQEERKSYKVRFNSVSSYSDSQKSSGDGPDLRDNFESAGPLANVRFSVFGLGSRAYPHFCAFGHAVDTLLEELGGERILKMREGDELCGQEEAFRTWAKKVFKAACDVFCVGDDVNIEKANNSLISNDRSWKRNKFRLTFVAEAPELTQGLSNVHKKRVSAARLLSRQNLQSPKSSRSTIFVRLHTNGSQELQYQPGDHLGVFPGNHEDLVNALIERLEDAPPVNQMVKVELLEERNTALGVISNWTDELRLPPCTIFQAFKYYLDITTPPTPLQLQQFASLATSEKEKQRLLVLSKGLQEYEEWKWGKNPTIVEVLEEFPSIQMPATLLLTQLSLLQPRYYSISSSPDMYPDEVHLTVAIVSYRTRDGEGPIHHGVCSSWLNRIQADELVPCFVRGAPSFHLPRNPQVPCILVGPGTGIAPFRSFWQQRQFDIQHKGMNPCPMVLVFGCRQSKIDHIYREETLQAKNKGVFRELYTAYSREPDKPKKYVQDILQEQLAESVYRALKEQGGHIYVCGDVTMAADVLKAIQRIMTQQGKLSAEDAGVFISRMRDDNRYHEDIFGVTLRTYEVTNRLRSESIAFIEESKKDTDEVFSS

Nitric oxide synthase 3 = biological target: T1, Nitric oxide synthase 3 (Homo sapiens, UniProt P29474); test: Inhibition of human recombinant eNOS using 1 mM […] and 2 uM L-arginine after 30 mins; how it was run: as §1
T1 sequence (P29474 whole entry): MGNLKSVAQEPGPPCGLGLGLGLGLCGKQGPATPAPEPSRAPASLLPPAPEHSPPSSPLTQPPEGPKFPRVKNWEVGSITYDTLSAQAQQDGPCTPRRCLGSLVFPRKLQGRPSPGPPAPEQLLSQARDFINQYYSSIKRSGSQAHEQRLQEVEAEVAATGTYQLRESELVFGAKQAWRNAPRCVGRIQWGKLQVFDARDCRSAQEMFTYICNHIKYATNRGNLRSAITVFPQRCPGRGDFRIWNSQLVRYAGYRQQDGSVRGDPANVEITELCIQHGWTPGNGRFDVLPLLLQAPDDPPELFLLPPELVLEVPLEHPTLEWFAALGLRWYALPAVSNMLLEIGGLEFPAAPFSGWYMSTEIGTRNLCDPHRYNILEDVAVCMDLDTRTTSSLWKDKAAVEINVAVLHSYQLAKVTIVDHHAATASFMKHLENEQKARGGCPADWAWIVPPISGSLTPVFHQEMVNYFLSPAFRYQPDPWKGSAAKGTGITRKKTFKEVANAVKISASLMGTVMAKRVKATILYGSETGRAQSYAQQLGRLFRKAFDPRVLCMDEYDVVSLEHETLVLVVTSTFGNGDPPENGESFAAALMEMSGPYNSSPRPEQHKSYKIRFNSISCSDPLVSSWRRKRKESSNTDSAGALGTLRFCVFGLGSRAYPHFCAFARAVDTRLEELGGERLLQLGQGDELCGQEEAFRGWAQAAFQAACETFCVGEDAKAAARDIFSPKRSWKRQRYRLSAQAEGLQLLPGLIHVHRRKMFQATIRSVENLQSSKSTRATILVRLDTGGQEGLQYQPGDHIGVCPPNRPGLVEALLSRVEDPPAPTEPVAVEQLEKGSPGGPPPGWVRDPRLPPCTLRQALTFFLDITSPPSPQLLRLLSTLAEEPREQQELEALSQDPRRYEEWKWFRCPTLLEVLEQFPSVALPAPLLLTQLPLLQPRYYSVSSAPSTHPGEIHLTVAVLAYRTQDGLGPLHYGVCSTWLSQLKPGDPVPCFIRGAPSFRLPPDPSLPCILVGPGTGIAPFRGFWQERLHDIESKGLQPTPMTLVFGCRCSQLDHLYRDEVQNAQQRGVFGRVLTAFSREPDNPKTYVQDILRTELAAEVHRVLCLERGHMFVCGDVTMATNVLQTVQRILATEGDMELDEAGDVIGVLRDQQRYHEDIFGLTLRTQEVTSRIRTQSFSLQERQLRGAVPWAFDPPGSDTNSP

Structure (SMILES) | IC50 [1] | IC50 (Nitric oxide synthase 1) | IC50 (Nitric oxide synthase 3)
CSCCC(C)Cc1cc(C)cc(N)n1 (stereo not drawn) | > 5000 nM | – | –
C/C=C/c1cc(C)cc(N)n1 | 282 nM | – | –
Cc1cc(N)nc(CC(C)OCCF)c1 (stereo not drawn) | > 5000 nM | – | –
COC(C)Cc1cc(C)cc(N)n1 (stereo not drawn) | > 5000 nM | – | –
Cc1cc(N)nc(CCCCF)c1 | 170 nM | – | –
Cc1cc(N)nc(CC(C)CCF)c1 (stereo not drawn) | 731 nM | – | –
COCCC(C)Cc1cc(C)cc(N)n1 (stereo not drawn) | > 5000 nM | – | –
Cc1cc(N)nc(CCCF)c1 | 57.6 nM | 514 nM | 1430 nM
Cc1cc(N)nc(CC(C)F)c1 (stereo not drawn) | 220 nM | – | 1500 nM
Cc1cc(N)nc(CC(C)O)c1 (stereo not drawn) | 1780 nM | – | –
